Assays:
MDA-MB-231 [1] = assay: Cell cycle analysis; format: cell-based, human; settings: 48 hours
BJ fibroblast = assay: Cell cycle analysis; format: cell-based; settings: 5 ppm, 48 hours
MCF-7 mammospheres [2] = assay: Mammosphere formation; format: cell-based, human; settings: MCF-7 primary mammospheres
Summary of the method: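 MCF-7 cells trypsinised (0.05% trypsin/EDTA), PBS-washed twice and sieved to single cells. Diluted to 10,000 cells/mL in serum-free phenol-red-free MEBM with 5 μg/ml insulin, 20 ng/ml EGF, 20 ng/ml bFGF, 1× B27 and 0.5 μg/ml hydrocortisone, and plated on ultralow-attachment 96-well plates. Next day, test compound (ppm) or 0.6% acetone final vehicle added; medium replenished every 3–4 days. Spheres over size threshold counted per well at 5×; triplicate wells ± SD, paired t-test.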

MCF10A [3] = assay: XTT viability assay; format: cell-based
MCF-7 [4] = assay: XTT viability assay; format: cell-based, human; settings: MCF-7, XTT
Summary of the method: (§1)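 Seeding in normal growth medium in 96-well plates: 1500 cells/well for MCF10A, MDA-MB-231 and MDA-MB-436, 4000 for MCF-7. Next day, phenol-free DMEM with 10% charcoal-stripped FBS containing final concentrations of test compound or acetone vehicle, the vehicle matched to the highest dose only. After 3 days, XTT reagent 2–3 h at 37 °C. Absorbance at 450 nm minus 750 nm reference and medium blank, expressed as % of control; IC50 interpolated from sigmoidal dose–response curves.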

T47D = assay: XTT viability assay; format: cell-based, human
MDA-MB-231 [5] = assay: XTT viability assay; format: cell-based, human; settings: MDA-MB-231, XTT
Summary of the method: as §1

MDA-MB-436 [6] = assay: XTT viability assay; format: cell-based, human; settings: MDA-MB-436, XTT
Summary of the method: as §1

MDA-MB-231 cells [7] = assay: Hoechst33342 nuclear staining; format: cell-based, human; settings: MDA-MB-231, 5-10 ppm, 24 hours, Hoechst staining
MDA-MB-231 cells [8] = assay: XTT viability after timed SL exposure and removal; format: cell-based, human; settings: MDA-MB-231, 5ppm and 10ppm, XTT at 24 hours
Summary of the method: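 MDA-MB-231 cells exposed to test compound at 5 or 10 ppm for 2, 4 or 24 h. Medium was then removed, cells washed, and growth medium without compound added. XTT viability read 24 h after treatment start, as % of vehicle controls, mean ± SD; two-tailed paired Student's t-test against vehicle.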

MCF-7 mammospheres [9] = assay: Integrity of mature primary mammospheres; format: cell-based, human; settings: mature MCF-7 mammospheres; for mammosphere numbers (≥100μM), percentage of vehicle treated control: 5 days of treatment, vehicle control 86.7±6.8
P38 MAPK = assay: Immunoblot pP38; format: cell-based, human; settings: densitometry of immunoblot
Summary of the method: (§2)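 MDA-MB-231 cells treated with test compound, e.g. 10 ppm for 1–24 h. For P38 inhibition, cells were pretreated 1 h with SB203580, then co-treated 4 h. Lysed in Tris pH 7.5/NP-40/SDS/deoxycholate buffer with phosphatase and protease inhibitors. 20–50 μg protein resolved by 10 or 12% SDS-PAGE, wet-transferred and blocked in 5% BSA/TBS-Tween. Phospho-specific primaries at 1:1000, HRP secondaries at 1:5,000, chemiluminescent detection; band densitometry.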

ATF2 = assay: Immunoblot pATF2; format: cell-based, human
Summary of the method: as §2

MAPKAPK = assay: Immunoblot pT334 MAPKAPK; format: cell-based, human; settings: MDA-MB-231, SB203580 exposure
Summary of the method: as §2

MDA-MB-436 [10] = assay: Crystal violet growth assay; format: cell-based, human
Summary of the method: (§3)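 Cell seeding in 96-well plates was 1500 cells/well (MDA-MB-231, MDA-MB-436, BJ fibroblasts) or 4000 (MCF-7). Next day, phenol-free DMEM with 10% charcoal-stripped FBS plus test compound at 0.5–10 ppm (1.65–33 μM) or acetone vehicle, for up to 10 days. Plates were fixed and stained 15 min with 0.5% crystal violet/25% methanol, washed, dried, and dye eluted in 0.1 M sodium citrate; absorbance 560 nm, % of vehicle, triplicates ± SD. Day-7 IC50 by linear-regression interpolation.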

MDA-MB-231 [11] = assay: Crystal violet growth assay; format: cell-based, human
Summary of the method: as §3

MCF-7 [12] = assay: Crystal violet growth assay; format: cell-based, human
Summary of the method: as §3

BJ fibroblasts = assay: Crystal violet growth assay; format: cell-based; settings: 0.5 to 10ppm, up to 10 days
Summary of the method: as §3

MDA-MB-436 [13] = assay: Cell cycle analysis; format: cell-based, human; settings: MDA-MB-436, 10ppm, 48 hours
MCF-7 [14] = assay: Cell cycle analysis; format: cell-based, human; settings: MCF-7, 10ppm, 48 hours
MCF10A [15] = assay: Cell cycle analysis; format: cell-based; settings: 0.5-10ppm, 48 hours
MDA-MB-231 mammospheres = assay: Mammosphere formation; format: cell-based, human
Summary of the method: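 Single-cell MDA-MB-231 suspensions grown as mammospheres in serum-free phenol-red-free CnT-27 medium with growth additives on ultralow-attachment 96-well plates. Next day, test compound (ppm) or vehicle (0.6% acetone final) added; medium replenished every 3–4 days. Mammospheres above size threshold counted per well; triplicate wells, mean ± SD, two-tailed paired t-test versus vehicle.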

[16] = test system: MCF-7 secondary mammospheres; assay: XTT viability assay on mammospheres; format: cell-based, human; settings: 5 days
ALDH1 = assay: Aldefluor ALDH1 activity in mammospheres; format: cell-based, human; settings: MCF-7 primary mammospheres grown with GR-24; vehicle 6%

SMILES: CC1=CC(O/C=C2/C(=O)c3c(c4cc(-c5scc6c5OCCO6)ccc4n3C)C2C)OC1=O (stereo not drawn) [ST362]
- SubG1/poptosis (MDA-MB-231 [1]; MDA-MB-231, 5 ppm, vehicle 0.41): 4.17
- Cell Cycle Distribution (%) S (MDA-MB-231 [1]; MDA-MB-231, 5 ppm, vehicle 13.02): 11.90%
- Cell Cycle Distribution (%) G2 (MDA-MB-231 [1]; MDA-MB-231, 5 ppm, vehicle 24.08): 37.93%
- Cell Cycle Distribution (%) G1 (MDA-MB-231 [1]; MDA-MB-231, 5 ppm, vehicle 60.43): 42.17%
- SubG1/poptosis (BJ fibroblast; vehicle 0.21): 0.72
- Cell Cycle Distribution (%) S (BJ fibroblast; vehicle 2.510): 1.580%
- Cell Cycle Distribution (%) G2 (BJ fibroblast; vehicle 10.17): 12.86%
- Cell Cycle Distribution (%) G1 (BJ fibroblast; vehicle 84.25): 83.42%
- mammosphere formation (MCF-7 mammospheres [2]; 1ppm): significantly inhibited mammosphere formation
- mammosphere growth (MCF-7 mammospheres [2]; 2.5ppm, 7 days): able to block mammosphere growth
- IC50 (ppm) at 72hours (MCF10A [3]): >15 ppm
- reduction in viability (MCF10A [3]; between day 10 and 14 (so in the source)): 20%
- IC50 (ppm) at 72hours (MCF-7 [4]): 8.1 ppm
- IC50 (ppm) at 72hours (T47D): 8.6 ppm
- IC50 (ppm) at 72hours (MDA-MB-231 [5]): 2.9 ppm
- IC50 (ppm) at 72hours (MDA-MB-436 [6]): 5.9 ppm
- nuclear changes indicative of apoptosis (MDA-MB-231 cells [7]): increased nuclear condensation and fragmentation
- cell viability after 2 hours exposure (MDA-MB-231 cells [8]; SL removed): No changes in cell viability
- cell viability after 4 hours exposure (MDA-MB-231 cells [8]; SL removed, p<0.01): significant decrease in viability
- cell viability after continual exposure (24h) compared to 4 hours exposure (MDA-MB-231 cells [8]; p<0.001): greater reduction in cell viability
- mammosphere numbers (≥100μM), percentage of vehicle treated control (MCF-7 mammospheres [9]; 2.5ppm): 6±1.7%
- mammosphere morphology (MCF-7 mammospheres [9]; 5 and 2.5ppm, after 48 hours): looser morphology and appeared to be dissociating
- mammosphere numbers (≥100μM), percentage of vehicle treated control (MCF-7 mammospheres [9]; 5ppm): 8.3±3.5%
- increase in pP38 levels compared to vehicle (P38 MAPK; MDA-MB-231, 4 hours): 5 fold
- increase in pP38 levels compared to vehicle (P38 MAPK; MDA-MB-231, 8 hours): 13 fold
- phosphorylation of ATF2 (ATF2; MDA-MB-231, immunoblot, SL treatment 4-8 hours): induced

SMILES: C[S+]([O-])c1ccc(-c2nc(-c3ccncc3)c(-c3ccc(F)cc3)[nH]2)cc1 (stereo not drawn) [SB203580, reference compound]
- inhibition of ATF2 phosphorylation following SL treatment (ATF2; MDA-MB-231, 20 μM to 40 μM): did not inhibit ATF2 phosphorylation
- pT334 MAPKAPK phosphorylation (MAPKAPK): decreased in a dose dependent manner

SMILES: CC1=C[C@H](O/C=C2/C(=O)O[C@@H]3c4ccccc4C[C@H]23)OC1=O [GR-24]
- IC50 of long-term proliferation (MDA-MB-436 [10]; MDA-MB-436, 7 days): 5.2 ppm
- IC50 (MDA-MB-436 [10]; read-out: IC50 of long-term proliferation, MDA-MB-436, 7 days): 17.2 µM
- IC50 of long-term proliferation (MDA-MB-231 [11]; MDA-MB-231, 7 days): 5.7 ppm
- IC50 (MDA-MB-231 [11]; read-out: IC50 of long-term proliferation, MDA-MB-231, 7 days): 18.8 µM
- IC50 of long-term proliferation (MCF-7 [12]; MCF-7, 7 days): 5.7 ppm
- IC50 (MCF-7 [12]; read-out: IC50 of long-term proliferation, MCF-7, 7 days): 18.8 µM
- growth compared to vehicle (BJ fibroblasts): no significant reduction in growth
- increase in sub-G1/apoptotic fraction compared to vehicle (MDA-MB-231 [1]; MDA-MB-231, 10ppm): 4.6 fold
- increase in sub-G1/apoptotic fraction compared to vehicle (MDA-MB-436 [13]): 3.4 fold
- change in subG1 fraction (MCF-7 [14]): no change
- change in cell cycle distribution (MCF10A [15]): no change
- mammosphere growth (MCF-7 mammospheres [2]; 0.5ppm): inhibited to a lesser degree
- mammosphere formation (MCF-7 mammospheres [2]; 1ppm): severely attenuated
- mammosphere formation (MCF-7 mammospheres [2]; 2.5 –5ppm): completely inhibited
- mammosphere growth (MDA-MB-231 mammospheres; 2.5ppm): severely attenuated
- mammosphere formation (MDA-MB-231 mammospheres; 5ppm): completely blocked
- mammosphere viability (% of vehicle control) ([16]; 2.5ppm): 68.6%±12.4
- reduction of mammosphere viability ([16]; 5ppm): approximately 80%
- mammosphere viability (% of vehicle control) ([16]; 5ppm, control 98.4%± 3.4): 16.4%± 4.6
- ALDH activity (percentage of ALDH positive cells) (ALDH1): 2%

Reference: publication PMC3706105 (Breast cancer research and treatment, 2012)
